Here are results for 30 molecules from ChEMBL document CHEMBL1146454, “Antifungal 3-butylisocoumarins from Asteraceae-Anthemideae” (J Nat Prod, 2004).

In one assay the test system is Pyricularia grisea. Nature of the assay: Antifungal activity against Pyricularia grisea assessed as inhibition of germ-tube development by microdilution method. The assay is classed as functional, organism-based. The gist of the method:
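Pyricularia grisea isolate from infected rice leaves (Thailand), tested in 4% malt extract broth by microdilution. Stock in acetone/malt extract emulsified with 0.2% Tween 80, diluted 2-fold; final range 200–0.78 μg/mL. Inoculum 10⁴ CFU conidia per well. Incubated 16 h at room temperature, stopped with lactophenol blue. Germ-tube size measured by pixel counts of 10 conidia per well. EC50/EC90 by probit; MIC is the first concentration giving total inhibition.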
A general note: Broth dilution looks for growth in wells or tubes with falling amounts of substance.

For another assay, the system named is Cladosporium herbarum. Nature of the assay: Antifungal activity against Cladosporium herbarum assessed as inhibition zone in mycelial layer assessed per spot by TLC bioautography assay. The assay is classed as functional. Put shortly: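 TLC bioautography with Cladosporium herbarum strain VIAM-MA1511 as the mycelial layer. Compounds were applied as a dilution series from 100 to 25 μg/spot, and plates were held 3 days. The MIC was the first amount in the series that gave a homogeneous inhibition zone in the mycelial layer.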

A word on the EC50: it is the midpoint of the concentration-response curve. As usually defined, the EC90 is the point of the concentration-response curve where the effect stands at 90%.

Molecules are shown by their SMILES. Values after ≈ are worked out from the molar mass of the structure shown. Active and inactive are the calls of the source. The calls are words filed in the database; no cut-off is given here. Bounds are passed on as bounds.

`COc1cc(O)c2c(c1)C[C@@H](C)OC2=O`: in the assay on Pyricularia grisea, the 50% effective concentration (EC50) was determined as 47 µg/mL (≈ 226 µM), the EC90 came out at 106 µg/mL (≈ 509 µM) and the MIC came out at 200 µg/mL (≈ 961 µM). For the same molecule, in the assay on Cladosporium herbarum, the MIC came to 25 µg.

In the case of `CCC#Cc1cc2ccccc2c(=O)o1` [CORFIN], in the assay with Pyricularia grisea, the half-maximal effective concentration (EC50) came out at 3 µg/mL (≈ 15.1 µM), the 90% effect concentration (EC90) was 99 µg/mL (≈ 499 µM) and the MIC is 100 µg/mL (≈ 504 µM). For the same molecule, in the assay with Cladosporium herbarum, the MIC was above 100 µg.

For the molecule `CCCC(Br)c1cc2ccccc2c(=O)o1` (centres undefined), in the assay with Pyricularia grisea, the 50% effective concentration (EC50) came out at 35 µg/mL (≈ 124 µM), the 90% effect concentration (EC90) worked out at 96 µg/mL (≈ 341 µM) and the MIC stood at 100 µg/mL (≈ 356 µM). Besides, in the assay on Cladosporium herbarum, the MIC stood at 25 µg.

Turning to `CC[C@H](O)Cc1cc2ccccc2c(=O)o1`, the EC50 with Pyricularia grisea worked out at 25 µg/mL (≈ 115 µM). The figures for the MIC in the assay on Pyricularia grisea and in the assay on Cladosporium herbarum were above 200 µg/mL and 100 µg, respectively.

As to `CC/C=C/c1cc2cccc(O)c2c(=O)o1`, in the assay with Pyricularia grisea, the EC50 was found to be 4 µg/mL (≈ 18.5 µM), the EC90 was 19 µg/mL (≈ 87.9 µM) and the MIC is 25 µg/mL (≈ 116 µM). Further, the MIC in the assay on Cladosporium herbarum is above 100 µg.

As for `CCCC(O)c1cc2ccccc2c(=O)o1` (centres undefined), in the assay on Pyricularia grisea, the concentration giving a half-maximal response (EC50) is 37 µg/mL (≈ 170 µM), the EC90 was determined as 83 µg/mL (≈ 380 µM) and the MIC was found to be 100 µg/mL (≈ 458 µM). Further, in the assay on Cladosporium herbarum, the MIC came out at 100 µg.

Consider `O=c1occc2ccccc12` [ISOCOUMARIN], for which, in the assay with Pyricularia grisea, the concentration for a half-maximal effect (EC50) stood at 83 µg/mL (≈ 568 µM) and the MIC was above 200 µg/mL.

For `CC/C=C/c1cc2ccccc2c(=O)o1`, in the assay with Pyricularia grisea, the half-maximal effective concentration (EC50) was found to be 11 µg/mL (≈ 54.9 µM), the concentration for an effect of 90% (EC90) worked out at 19 µg/mL (≈ 94.9 µM) and the MIC was 25 µg/mL (≈ 125 µM). In the assay on Cladosporium herbarum, the MIC worked out at 100 µg.

On to `CC[C@H]1O[C@@H]1c1cc2ccccc2c(=O)o1` (racemic), for which, in the assay with Pyricularia grisea, the outcome was inactive. For the same molecule, in the assay with Cladosporium herbarum, the MIC came out at 50 µg.

Consider `C=C/C=C/c1cc2ccccc2c(=O)o1`, for which, in the assay on Pyricularia grisea, the EC50 stood at 14 µg/mL (≈ 70.6 µM), the EC90 amounted to 45 µg/mL (≈ 227 µM) and the MIC was 50 µg/mL (≈ 252 µM). Besides, the MIC in the assay on Cladosporium herbarum was found to be 25 µg.

Turning to `CC[C@H](Cc1cc2ccccc2c(=O)o1)OC`, the outcome in the assay with Pyricularia grisea was inactive. The MIC with Cladosporium herbarum was above 100 µg.

For `CCCC(Br)(Br)c1cc2ccccc2c(=O)o1`, in the assay on Pyricularia grisea, the EC50 came to 22 µg/mL (≈ 61.1 µM) and the MIC is above 200 µg/mL. In addition, the MIC with Cladosporium herbarum was 50 µg.

`CC[C@H](O)[C@H](O)c1cc2ccccc2c(=O)o1` (relative stereo): the result in the assay on Pyricularia grisea was inactive.

With `CC#CCc1cc2ccccc2c(=O)o1` [CAPILLARIN], in the assay on Pyricularia grisea, the EC50 turned out to be 37 µg/mL (≈ 187 µM), the EC90 is 92 µg/mL (≈ 464 µM) and the MIC worked out at 100 µg/mL (≈ 504 µM). Moreover, the result with Cladosporium herbarum was inactive.

As for `CCC(Br)C(Br)c1cc2ccccc2c(=O)o1` (centres undefined), the MIC with Cladosporium herbarum is 100 µg.

In the case of `CO/N=C(/C(=O)OC)c1ccccc1COc1ccccc1C` [KRESOXIM-METHYL], in the assay on Pyricularia grisea, the EC50 was found to be 0.003 µg/mL (≈ 0.00957 µM) and the MIC was above 200 µg/mL.

Turning to `CC(C)CC(=O)OCC#CCc1cc2ccccc2c(=O)o1` [CAPILLARIN ISOVALERATE], in the assay on Pyricularia grisea, the 50% effective concentration (EC50) was determined as 5 µg/mL (≈ 16.8 µM), the 90% effect concentration (EC90) was 13 µg/mL (≈ 43.6 µM) and the MIC worked out at 25 µg/mL (≈ 83.8 µM). Also, the result in the assay with Cladosporium herbarum was inactive.

For `CC/C=C/c1cc2c(O)cccc2c(=O)o1` [ARTEMIDINOL], in the assay with Pyricularia grisea, the EC50 is 12 µg/mL (≈ 55.5 µM), the 90% effect concentration (EC90) is 32 µg/mL (≈ 148 µM) and the MIC was 50 µg/mL (≈ 231 µM). Moreover, the MIC with Cladosporium herbarum was above 100 µg.

Turning to `COC1=CC(=O)C[C@@H](C)[C@]12Oc1c(Cl)c(OC)cc(OC)c1C2=O` [GRISEOFULVIN], in the assay with Pyricularia grisea, the EC50 is 4 µg/mL (≈ 11.3 µM) and the MIC is above 200 µg/mL.

On to `CC(=O)OC(C)/C=C/c1cc2ccccc2c(=O)o1` (centres undefined), for which, in the assay with Pyricularia grisea, the EC50 was determined as 8 µg/mL (≈ 31 µM), the EC90 is 30 µg/mL (≈ 116 µM) and the MIC was 50 µg/mL (≈ 194 µM). In the assay with Cladosporium herbarum, the MIC is 50 µg.

Regarding `CCCCNC(=O)n1c(NC(=O)OC)nc2ccccc21` [BENOMYL], in the assay on Pyricularia grisea, the EC50 was 0.06 µg/mL (≈ 0.207 µM) and the MIC turned out to be 200 µg/mL (≈ 689 µM). The MIC in the assay on Cladosporium herbarum was below 25 µg.

On to `C[C@@H](O)/C=C/c1cc2ccccc2c(=O)o1`, for which, in the assay on Pyricularia grisea, the half-maximal effective concentration (EC50) stood at 140 µg/mL (≈ 647 µM), the concentration for an effect of 90% (EC90) worked out at 292 µg/mL (≈ 1350 µM) and the MIC is above 200 µg/mL. For the same molecule, in the assay with Cladosporium herbarum, the MIC came to 100 µg.

As to `CC(O)C#Cc1cc2ccccc2c(=O)o1` (centres undefined), in the assay on Pyricularia grisea, the concentration giving a half-maximal response (EC50) came to 0.9 µg/mL (≈ 4.2 µM) and the MIC is 50 µg/mL (≈ 233 µM). The MIC with Cladosporium herbarum turned out to be 100 µg.

On to `CN(CC[C@H](N)CC(=O)N[C@H]1C=C[C@H](n2ccc(N)nc2=O)O[C@@H]1C(=O)O)C(=N)N` [BLASTICIDIN_S], for which, in the assay with Pyricularia grisea, the EC50 turned out to be 13 µg/mL (≈ 30.8 µM) and the MIC was above 200 µg/mL.

In the case of `CC/C=C(\Br)c1cc2ccccc2c(=O)o1`, in the assay on Pyricularia grisea, the EC50 stood at 2 µg/mL (≈ 7.17 µM), the EC90 turned out to be 9 µg/mL (≈ 32.2 µM) and the MIC was 12 µg/mL (≈ 43 µM). Also, the MIC in the assay on Cladosporium herbarum is below 25 µg.

As to `CC[C@@H]1O[C@H]1c1cc2ccccc2c(=O)o1`, in the assay with Pyricularia grisea, the EC50 amounted to 93 µg/mL (≈ 430 µM) and the MIC was above 200 µg/mL. Moreover, the MIC in the assay on Cladosporium herbarum was 25 µg.

`CC[C@@H](O)[C@H](O)c1cc2ccccc2c(=O)o1` (relative stereo): in the assay on Pyricularia grisea, the outcome was inactive.

Regarding `CC(=O)/C=C/c1cc2ccccc2c(=O)o1`, in the assay on Pyricularia grisea, the EC50 was 5 µg/mL (≈ 23.3 µM), the concentration for an effect of 90% (EC90) worked out at 21 µg/mL (≈ 98 µM) and the MIC turned out to be 25 µg/mL (≈ 117 µM). Besides, the MIC in the assay on Cladosporium herbarum was below 25 µg.

Turning to `CC#CCc1cc2cccc(O)c2c(=O)o1`, in the assay on Pyricularia grisea, the EC50 was 2 µg/mL (≈ 9.34 µM), the 90% effect concentration (EC90) worked out at 102 µg/mL (≈ 476 µM) and the MIC turned out to be 100 µg/mL (≈ 467 µM). The outcome in the assay on Cladosporium herbarum was inactive.

Take `CCCCc1cc2ccccc2c(=O)o1` [DIHYDROARTEMIDIN]: in the assay on Pyricularia grisea, the half-maximal effective concentration (EC50) is 10 µg/mL (≈ 49.4 µM), the EC90 worked out at 40 µg/mL (≈ 198 µM) and the MIC was found to be 50 µg/mL (≈ 247 µM). In addition, the MIC in the assay with Cladosporium herbarum is 100 µg.
